Measurements from ChEMBL document CHEMBL4219244, “Blocking Alcoholic Steatosis in Mice with a Peripherally Restricted Purine Antagonist of the Type 1 Cannabinoid Receptor” (J Med Chem, 2018).
Values belong to the compound of their own block, whether it stands above or below them. Active and inactive are the calls of the source. No cut-off for these calls is given here.

What was measured:
Cannabinoid receptor 2 = Cannabinoid receptor 2 (Homo sapiens, UniProt P34972); assay: Displacement of [3H]CP55940 from human CB2 expressed in CHOK1 cell membranes
Sequence of Cannabinoid receptor 2 (P34972 whole entry): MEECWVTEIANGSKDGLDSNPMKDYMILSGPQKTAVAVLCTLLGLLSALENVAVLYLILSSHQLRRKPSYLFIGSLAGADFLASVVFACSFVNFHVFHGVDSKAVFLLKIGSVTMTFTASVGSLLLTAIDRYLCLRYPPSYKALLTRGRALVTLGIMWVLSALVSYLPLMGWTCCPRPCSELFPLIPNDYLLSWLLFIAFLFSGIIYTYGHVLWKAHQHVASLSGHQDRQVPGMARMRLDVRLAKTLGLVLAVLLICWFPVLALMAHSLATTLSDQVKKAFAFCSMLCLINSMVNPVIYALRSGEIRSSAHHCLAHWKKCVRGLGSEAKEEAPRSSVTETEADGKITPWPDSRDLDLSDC

Cannabinoid receptor 1 = Cannabinoid receptor 1 (Homo sapiens, UniProt P21554); assay: Displacement of [3H]CP55940 from human CB1 expressed in CHOK1 cell membranes
Sequence of Cannabinoid receptor 1 (P21554 whole entry): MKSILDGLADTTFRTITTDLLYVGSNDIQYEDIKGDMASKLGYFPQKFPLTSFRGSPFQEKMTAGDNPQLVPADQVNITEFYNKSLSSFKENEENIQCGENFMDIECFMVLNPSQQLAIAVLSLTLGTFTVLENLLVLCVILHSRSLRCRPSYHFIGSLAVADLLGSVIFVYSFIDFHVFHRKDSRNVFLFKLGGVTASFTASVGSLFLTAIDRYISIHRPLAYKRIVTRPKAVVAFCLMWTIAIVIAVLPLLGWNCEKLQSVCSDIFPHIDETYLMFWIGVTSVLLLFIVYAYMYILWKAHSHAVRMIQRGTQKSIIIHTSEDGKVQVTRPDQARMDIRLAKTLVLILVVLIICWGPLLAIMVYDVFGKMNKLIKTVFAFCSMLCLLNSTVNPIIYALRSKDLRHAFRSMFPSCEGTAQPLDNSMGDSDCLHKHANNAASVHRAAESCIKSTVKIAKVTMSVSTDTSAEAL

Homo sapiens = species: Homo sapiens; assay: Selectivity ratio of Ki for human CB2 to Ki for human CB1
Outline: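 Displacement of [3H]CP55940 binding to membranes from CHO cells overexpressing human CB1 or human CB2. Ki was determined at each receptor, and the ratio was taken as Ki(hCB2)/Ki(hCB1). Values are averages of three to six measurements.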

[1] = Drug uptake in C57BL/6 mouse brain at 1.25 mg/kg, po bid administered via gavage treated for 7 days measured at 0.5 to 24 hrs post last dose; format: ADME, organism-based; conditions: in vivo
[2] = Aqueous kinetic solubility of the compound in 10 mM phosphate buffer at pH 7.4 after 90 mins by LC/MS analysis; format: physicochemical; conditions: read-out: Kinetic_solubility
Outline: (§1)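 10 mM DMSO stocks diluted into 10 mM phosphate buffer (final DMSO 1%), shaken 90 min at room temperature, filtered through 0.4 μm plates. Filtrate concentration quantified by LC/MS against a six-point standard curve. Mean of three determinations.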

[3] = Drug uptake in alcohol-induced hepatic steatosis C57BL/6 mouse model brain at 1.25 mg/kg, po bid administered via gavage treated for 2 weeks measured at 16 hrs post last dose by LC-MS method; format: ADME, organism-based; conditions: in vivo
Mus musculus [4] = assay: Suppression of CP55940-induced hypothermia in C57BL/6 mouse assessed as reduction in body temperature at 10 mg/kg, po administered via gavage pretreated for 30 mins followed by CP55940 addition measured at regular interval up to 4 hrs; format: ADME, organism-based; conditions: in vivo
Outline: (§2)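 Female C57BL6 mice, acclimated 2 weeks, given test agent or vehicle by oral gavage; after 30 min, CP55940 0.56 mg/kg ip in corn oil. Rectal temperature recorded at regular intervals up to 4 h. Six animals per group; means and standard deviations; two-way ANOVA versus vehicle.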

Mus musculus [5] = assay: Anti-hepatic steatosis activity in alcohol-induced hepatic steatosis C57BL/6 mouse model assessed as reduction in hepatic lipid accumulation at 1.25 mg/kg, po bid administered via gavage treated for 2 weeks by oil red o-staining based histopathological assay; format: functional, organism-based
Outline: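 Female C57BL6 mice on Lieber-DeCarli liquid diet; ethanol raised progressively 1 to 5% (v/v) over 15 days, then 4 further weeks; pair-fed controls on control diet. Drug suspended in 0.5% sodium carboxymethylcellulose, 1% NMP, 0.3% Tween 80, given 1.25 mg/kg twice daily by gavage for last 2 weeks. Liver sections (10 μm, OCT) stained with Oil Red O; droplets counted in six grids per image; n = 6 per group; ANOVA.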

[6] = Aqueous kinetic solubility of the compound in 10 mM phosphate buffer at pH 1.6 after 90 mins by LC/MS analysis; format: physicochemical; conditions: read-out: Kinetic_solubility; outline: as §1
[7] = Drug uptake in C57BL/6 mouse brain at 5 mg/kg, po after 0.6 to 24 hrs by LC-MS method; format: ADME, organism-based; conditions: in vivo
Mus musculus [8] = assay: Suppression of CP55940-induced hypothermia in C57BL/6 mouse assessed as reduction in body temperature at 30 mg/kg, po administered via gavage pretreated for 30 mins followed by CP55940 addition measured at regular interval up to 4 hrs; format: ADME, organism-based; conditions: in vivo; outline: as §2

Structure (SMILES): Cc1ccc(CN2CCN(c3ncnc4c3nc(-c3ccccc3Cl)n4-c3ccc(Cl)cc3)CC2)cc1
Ki (Cannabinoid receptor 2): > 10 µM

Structure (SMILES): Clc1ccc(-n2c(-c3ccccc3Cl)nc3c(N4CCN(Cc5ccccc5)CC4)ncnc32)cc1
Ki (Cannabinoid receptor 1): 0.004 µM | Ratio Ki (Homo sapiens): 110 | Ki (Cannabinoid receptor 2): 0.43 µM

Structure (SMILES): N#Cc1ccccc1N1CCN(c2ncnc3c2nc(-c2ccccc2Cl)n3-c2ccc(Cl)cc2)CC1
Ki (Cannabinoid receptor 2): > 10 µM

Structure (SMILES): COc1ccc(CN2CCN(c3ncnc4c3nc(-c3ccccc3Cl)n4-c3ccc(Cl)cc3)CC2)cc1
Ki (Cannabinoid receptor 2): > 10 µM

Drug uptake [1]: Not Active | solubility kinetic at […] [2]: < 0.4 µM | Drug uptake [3]: Not Active | solubility kinetic at […] [6]: > 200 µM
Structure (SMILES): Clc1ccc(-n2c(-c3ccccc3Cl)nc3c(N4CCN(Cc5ccccc5Cl)CC4)ncnc32)cc1
Activity (Mus musculus [4]): Non-Toxic | Activity (Mus musculus [5]): Active

Structure (SMILES): N#CC(c1ccccc1)N1CCN(c2ncnc3c2nc(-c2ccccc2Cl)n3-c2ccc(Cl)cc2)CC1 (stereo not given)
Ki (Cannabinoid receptor 1): 0.007 µM | Ratio Ki (Homo sapiens): 66 | Ki (Cannabinoid receptor 2): 0.46 µM

Structure (SMILES): COc1ccccc1N1CCN(c2ncnc3c2nc(-c2ccccc2Cl)n3-c2ccc(Cl)cc2)CC1
Ki (Cannabinoid receptor 1): 0.002 µM | Ki (Cannabinoid receptor 2): 5 µM

Drug uptake [7]: Active
Structure (SMILES): Cc1c(C(=O)NN2CCCCC2)nn(-c2ccc(Cl)cc2Cl)c1-c1ccc(Cl)cc1 [RIMONABANT]

Structure (SMILES): N#Cc1ccc(N2CCN(c3ncnc4c3nc(-c3ccccc3Cl)n4-c3ccc(Cl)cc3)CC2)cc1
Ki (Cannabinoid receptor 2): > 10 µM

Structure (SMILES): Cc1ccccc1CN1CCN(c2ncnc3c2nc(-c2ccccc2Cl)n3-c2ccc(Cl)cc2)CC1
Ki (Cannabinoid receptor 2): 4.6 µM

Structure (SMILES): Clc1ccc(CN2CCN(c3ncnc4c3nc(-c3ccccc3Cl)n4-c3ccc(Cl)cc3)CC2)cc1
Ki (Cannabinoid receptor 2): > 10 µM

Structure (SMILES): FC(F)(F)Oc1ccccc1CN1CCN(c2ncnc3c2nc(-c2ccccc2Cl)n3-c2ccc(Cl)cc2)CC1
Ki (Cannabinoid receptor 2): > 10 µM

Structure (SMILES): Clc1ccc(-n2c(-c3ccccc3Cl)nc3c(N4CCN(CCc5ccncc5)CC4)ncnc32)cc1
Ki (Cannabinoid receptor 1): 0.012 µM | Ratio Ki (Homo sapiens): 52 | Ki (Cannabinoid receptor 2): 0.63 µM

Structure (SMILES): Oc1cccc(N2CCN(c3ncnc4c3nc(-c3ccccc3Cl)n4-c3ccc(Cl)cc3)CC2)c1
Ki (Cannabinoid receptor 1): 0.025 µM | Ki (Cannabinoid receptor 2): > 10 µM

Structure (SMILES): Clc1ccc(-n2c(-c3ccccc3Cl)nc3c(N4CCN(c5ccccc5)CC4)ncnc32)cc1
Ki (Cannabinoid receptor 2): > 10 µM

Structure (SMILES): CCNC1(C(N)=O)CCN(c2ncnc3c2nc(-c2ccccc2Cl)n3-c2ccc(Cl)cc2)CC1 [OTENABANT]
Activity (Mus musculus [8]): Toxic

Structure (SMILES): COc1ccc(N2CCN(c3ncnc4c3nc(-c3ccccc3Cl)n4-c3ccc(Cl)cc3)CC2)cc1
Ki (Cannabinoid receptor 2): > 10 µM
